From ChEMBL document CHEMBL1124846, “Synthesis, antiproliferative, and antiviral activity of certain 4-substituted and 4,5-disubstituted 7-[(1,3-dihydroxy-2-propoxy)methyl]pyrrolo[2,3-d]pyrimidines” (J Med Chem, 1990) come the findings set out here.

Broadly, the IC50 is the point on the concentration scale where inhibition reaches its midpoint.

One assay has as its system Human betaherpesvirus 5. The assay is described as follows: Inhibition of human cytomegalovirus (HCMV) in plaque reduction assay. It is filed as functional, organism-based. The method in brief:
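HCMV Towne strain (plaque-purified P0) plaque reduction in HFF monolayers in MEM(E) with 10% FBS. Inoculum held about 50 PFU, with compound dissolved in the overlay medium. IC50 came from linear regression of percent inhibition against log concentration, with ganciclovir or acyclovir positive controls in every set; two to five experiments.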

Assay [1] is described as follows: Cytotoxic activity against HFF cells. It is filed as cell-based. To be noted: Homo sapiens. The gist of the method:
(§1)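 Cytotoxicity was scored visually in uninfected HFF or BSC-1 monolayers within the plaque-reduction assays. Drug-induced cytopathology was read at 35- and 60-fold magnification on a 0 to 4+ scale on the day plaques were stained and counted.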

In assay [2] the test system is L1210. The assay is described as follows: In vitro inhibition of L1210 cell growth. In kind it is functional, Mus musculus. Also noted: concentration or dose not given beside the values. The method in brief:
(§2)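 Murine L1210 leukemia cells in static suspension culture in Fischer's medium with compound for 4 days. Growth rate is the ratio of control to treated population doubling time; where the rate changed, the final rate was used. IC50 is the concentration giving 50% of control growth rate; single-concentration value at 100 μM.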

Another assay concerns Neoplastic cell line. Briefly: Cytotoxic activity against KB cells. In kind it is cell-based. To be noted: Homo sapiens. The method in brief:
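KB cells (human oral epidermoid carcinoma) grown in MEM(H) with 5% FBS. Compound effect on incorporation of radiolabelled precursors into DNA, RNA and protein was measured. IC50s came from linear regression of percent inhibition against log concentration, and the three IC50s were averaged.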

Assay [3] deals with L1210. The assay is described as follows: In vitro inhibition of L1210 cell growth to half of the control rate. In kind it is functional, cell-based. To be noted: Mus musculus. The gist of the method:
as §2

The subject of a further assay is Human alphaherpesvirus 1. The assay is described as follows: Inhibition of herpes simplex virus (HSV-1) in plaque reduction assay. In kind it is functional, organism-based. The gist of the method:
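HSV-1 S-148 strain plaque reduction in BSC-1 monkey kidney monolayers, with about 100 PFU inoculum and compound dissolved in the overlay medium. IC50 came from linear regression of percent inhibition against log concentration, with a positive control in each set.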
(Plaques are areas of infected cells; plaque reduction assays count them against a control.)

A short description of assay [4]: Cytotoxic activity against BSC cells. In kind it is cell-based. To be noted: Cercopithecidae. The gist of the method:
as §1

Consider `OCC(CO)OCn1ccc2c(NO)ncnc21`, for which the half-inhibitory concentration (IC50) (with Human betaherpesvirus 5 (Human betaherpesvirus 5); in assay [1]) was above 100 µM in each case. Further, the Activity in the assay with L1210 [2] is listed as 100%.

As to `OC[C@H]1O[C@@H](n2cc(Br)c3c(NO)ncnc32)[C@H](O)[C@@H]1O`, the IC50 in the assay on Human betaherpesvirus 5 was 3 µM; with Human betaherpesvirus 5 (Human betaherpesvirus 5), 5.6 µM; in assay [1], above 100 µM; with Neoplastic cell line, above 100 µM; with L1210 [3], 25 µM. The same molecule gave an Activity in the assay on L1210 [2] of 10%.

For the molecule `Cc1cn(COC(CO)CO)c2ncnc(N)c12`, the half-inhibitory concentration (IC50) (with Human alphaherpesvirus 1; with Human betaherpesvirus 5 (Human betaherpesvirus 5); in assay [1]; in the assay with L1210 [3]) was above 100 µM in each case. This molecule also came in with an Activity in the assay with L1210 [2] of 73%.

As for `CCNc1ncnc2c1c(Cl)cn2COC(CO)CO`, the IC50 in assay [4] is above 100 µM; with Human alphaherpesvirus 1, above 100 µM; in the assay on Human betaherpesvirus 5 (Human betaherpesvirus 5) it was 100 µM; in assay [1], above 100 µM; in the assay with L1210 [3], above 100 µM. The molecule also gave an Activity in the assay with L1210 [2] of 78%.
